The subject of assay [1] is Fusarium oxysporum. Put plainly: Antimicrobial activity against Fusarium oxysporum at 0.3 uM after 72 hrs by microtiter assay. The assay is classed as functional. Put shortly:
(§1)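 96-well microdilution broth assay with conidia (3 × 10^5 conidia/mL, harvested from 7-day PDA cultures and filtered) against F. oxysporum, F. proliferatum and F. solani at 0.3, 3 and 30 µM. Plates were held at 24 ± 1 °C under a 12 h photoperiod. Growth was read at 620 nm at 24, 48 and 72 h and reported as percent inhibition from mean absorbance with standard error.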

Assay [2] deals with Fusarium proliferatum. Kind of assay: Antimicrobial activity against Fusarium proliferatum at 3 uM after 48 hrs by microtiter assay. The assay is classed as functional. Put shortly:
as §1

Assay [3] relates to Fusarium oxysporum. Put plainly: Antimicrobial activity against Fusarium oxysporum at 0.3 uM after 48 hrs by microtiter assay. In kind it is functional. Put shortly:
as §1

For assay [4], the system named is Fusarium proliferatum. Kind of assay: Antimicrobial activity against Fusarium proliferatum at 3 uM after 72 hrs by microtiter assay. The assay is classed as functional. The essentials:
as §1

Assay [5] concerns Fusarium solani. Put plainly: Antimicrobial activity against Fusarium solani at 30 uM after 48 hrs by microtiter assay. The assay is classed as functional. The essentials:
as §1

The subject of assay [6] is Fusarium proliferatum. Put plainly: Fungicidal activity against Fusarium proliferatum at 30 uM after 72 hrs by microtiter plate assay. The assay is classed as functional, organism-based. The essentials:
(§2)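 After 72 h of microtiter broth exposure at 30 µM, 20 µL from each well was plated onto compound-free potato dextrose agar and incubated 3 days at 28 °C. No regrowth was scored fungicidal; regrowth was scored fungistatic.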

The subject of assay [7] is Fusarium proliferatum. Put plainly: Antimicrobial activity against Fusarium proliferatum at 0.3 uM after 48 hrs by microtiter assay. In kind it is functional. The essentials:
as §1

Assay [8] concerns Fusarium proliferatum. Kind of assay: Antimicrobial activity against Fusarium proliferatum at 30 uM after 48 hrs by microtiter assay. In kind it is functional. Put shortly:
as §1

For assay [9], the system named is Fusarium solani. Put plainly: Antimicrobial activity against Fusarium solani at 0.3 uM after 72 hrs by microtiter assay. The assay is classed as functional. The essentials:
as §1

The test system of assay [10] is Fusarium oxysporum. Kind of assay: Antimicrobial activity against Fusarium oxysporum at 30 uM after 48 hrs by microtiter assay. In kind it is functional. Put shortly: as §1
The test system of another assay is Candida albicans. Put plainly: Antimicrobial activity against Candida albicans ATCC 90028. The assay is classed as functional, organism-based.
Assay [11] concerns Fusarium solani. Put plainly: Antimicrobial activity against Fusarium solani at 3 uM after 48 hrs by microtiter assay. The assay is classed as functional. The essentials: as §1
In assay [12] the test system is Fusarium oxysporum. Put plainly: Antimicrobial activity against Fusarium oxysporum at 30 uM after 72 hrs by microtiter assay. In kind it is functional. Put shortly: as §1
Assay [13] relates to Fusarium solani. Put plainly: Antimicrobial activity against Fusarium solani at 30 uM after 72 hrs by microtiter assay. In kind it is functional. Put shortly: as §1
The subject of another assay is Cryptococcus neoformans. Put plainly: Antimicrobial activity against Cryptococcus neoformans ATCC 90113. The assay is classed as functional, organism-based.
In assay [14] the test system is Fusarium proliferatum. Kind of assay: Antimicrobial activity against Fusarium proliferatum at 30 uM after 72 hrs by microtiter assay. In kind it is functional. The essentials: as §1
For assay [15], the system named is Fusarium solani. Kind of assay: Antimicrobial activity against Fusarium solani at 0.3 uM after 48 hrs by microtiter assay. In kind it is functional. The essentials:
as §1

In assay [16] the test system is Fusarium solani. Kind of assay: Fungicidal activity against Fusarium solani at 30 uM after 72 hrs by microtiter assay. The assay is classed as functional, organism-based. Put shortly: as §2
Assay [17] has as its system Fusarium proliferatum. Put plainly: Antimicrobial activity against Fusarium proliferatum at 0.3 uM after 72 hrs by microtiter assay. The assay is classed as functional. The essentials:
as §1

In assay [18] the test system is Fusarium solani. Kind of assay: Antimicrobial activity against Fusarium solani at 3 uM after 72 hrs by microtiter assay. In kind it is functional. The essentials:
as §1

A further assay has as its system Aspergillus fumigatus. Kind of assay: Antimicrobial activity against Aspergillus fumigatus ATCC 90906. The assay is classed as functional, organism-based.
For assay [19], the system named is Fusarium oxysporum. Kind of assay: Antimicrobial activity against Fusarium oxysporum at 3 uM after 72 hrs by microtiter assay. The assay is classed as functional. The essentials: as §1
For assay [20], the system named is Fusarium oxysporum. Kind of assay: Fungicidal activity against Fusarium oxysporum at 30 uM after 72 hrs by microtiter plate assay. The assay is classed as functional, organism-based. Put shortly: as §2
In assay [21] the test system is Fusarium oxysporum. Put plainly: Antimicrobial activity against Fusarium oxysporum at 3 uM after 48 hrs by microtiter assay. The assay is classed as functional. Put shortly: as §1
In the next assay the test system is Escherichia coli. Put plainly: Antimicrobial activity against Escherichia coli. In kind it is functional, organism-based.
In the next assay the test system is Staphylococcus aureus. Put plainly: Antimicrobial activity against methicillin-resistant Staphylococcus aureus. The assay is classed as functional, organism-based.
For assay [22], the system named is Fusarium oxysporum. Put plainly: Fungistatic activity against Fusarium oxysporum at 30 uM after 72 hrs by microtiter plate assay. In kind it is functional, organism-based. Put shortly: (§3)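 Conidia come from 7-day potato dextrose agar cultures, filtered and set photometrically (625 nm) to 3 × 10^5 conidia/mL. They are exposed to compound at 30 µM in 96-well microdilution broth at 24 ± 1 °C under a 12 h photoperiod. After 72 h, 20 µL per well is subcultured on drug-free potato dextrose agar at 28 °C for 3 days. No regrowth is scored fungicidal; regrowth is scored fungistatic.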

Assay [23] has as its system Fusarium solani. Put plainly: Fungistatic activity against Fusarium solani at 30 uM after 72 hrs by microtiter plate assay. In kind it is functional, organism-based. The essentials: as §3
In assay [24] the test system is Fusarium proliferatum. Put plainly: Fungistatic activity against Fusarium proliferatum at 30 uM after 72 hrs by microtiter plate assay. The assay is classed as functional, organism-based. Put shortly: as §3
Assay [25] relates to Fusarium proliferatum. Kind of assay: Antifungal activity against Fusarium proliferatum at 20 ug/mL after 3 days by fluorescence assay. In kind it is functional, organism-based. Put shortly: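 Fusarium proliferatum conidia in potato dextrose broth in a tube with the coumarin (DEAC)-labelled probe at 20 µg/mL, held at 24 ± 1 °C. Hyphae and mycelia were viewed at 4, 8, 16, 24, 48 and 72 h by light and epifluorescence microscopy at 400× and 1000×. Conidia were first checked for autofluorescence.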

For assay [26], the system named is Mycobacterium intracellulare. Put plainly: Antimicrobial activity against Mycobacterium intracellular ATCC 23068. In kind it is functional, organism-based.
The test system of assay [27] is Mycobacterium tuberculosis. Kind of assay: Antibacterial activity against Mycobacterium tuberculosis H37Rv at 16 ug/mL by micro plate alamar blue assay. In kind it is functional. Put shortly:
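M. tuberculosis H37Rv ATCC 27294 grown in BACTEC 12B medium; microplate Alamar blue assay (MABA). Primary screen at a single concentration of 16 µg/mL, read as percent inhibition.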

pIC50: −log10 of the molar value. ≈ marks a conversion by molar mass, not a printed value. Calls of active or inactive are those of the source.

One may read the inhibition as the share of the control response that was lost under treatment. Read a low inhibition as a weak effect. A word on the pIC50: it is −log10 of the IC50, conventionally taken in molar units. Broadly, the MIC is the smallest concentration in the dilution series that meets the test's criterion for growth inhibition. For the molecule `C[C@@H]1[C@H](O)[C@@H](C)/C=C/C=C/C=C/C=C/C=C/C=C/C=C/[C@H](O[C@@H]2O[C@H](C)[C@@H](O)[C@H](N)[C@@H]2O)C[C@@H]2O[C@](O)(C[C@@H](O)C[C@@H](O)[C@H](O)CC[C@@H](O)C[C@@H](O)CC(=O)O[C@H]1C)C[C@H](O)[C@H]2C(=O)O` [AMPHOTERICIN B], the inhibition at 0.3 µM in the assay with Fusarium oxysporum [1] amounted to 0%; in the assay with Fusarium oxysporum [3], 0%; in the assay on Fusarium proliferatum [7] it was 0%; in the assay with Fusarium solani [9], 0.1%; with Fusarium solani [15], 0%; with Fusarium proliferatum [17], 0%. Besides, the inhibition at 3 µM in the assay on Fusarium proliferatum [2] was found to be 7.9%; in the assay on Fusarium proliferatum [4], 0%; in the assay on Fusarium solani [11], 18.1%; in the assay on Fusarium solani [18], 0%; with Fusarium oxysporum [19], 0%; in the assay with Fusarium oxysporum [21] it was 12.5%. For the same molecule, the inhibition at 30 µM worked out at 100% in the assay on Fusarium solani [5]; 99.8% in the assay on Fusarium proliferatum [8]; 99.7% with Fusarium oxysporum [10]; 87.1% with Fusarium oxysporum [12]; 98.1% with Fusarium solani [13]; 79% with Fusarium proliferatum [14]. Also, the outcome in the assay on Fusarium proliferatum [6], in the assay on Fusarium solani [16] and in the assay with Fusarium oxysporum [20] was Active. Moreover, the negative logarithm of the IC50 (pIC50) with Candida albicans was 6.60; in the assay on Cryptococcus neoformans, 6.10; in the assay with Aspergillus fumigatus it was 5.88. Besides, the MFC in the assay on Candida albicans worked out at 1.25 µM (≈ 1.16 µg/mL); in the assay on Cryptococcus neoformans, 0.06 µM (≈ 0.0554 µg/mL); in the assay with Aspergillus fumigatus, 2.5 µM (≈ 2.31 µg/mL). The values for the MIC against Candida albicans, against Cryptococcus neoformans and with Aspergillus fumigatus were 0.625 µM (≈ 0.578 µg/mL), 0.016 µM (≈ 0.0148 µg/mL) and 2.5 µM (≈ 2.31 µg/mL), respectively.
With `C/C=C(\NC(=O)[C@H](Cc1ccccc1)NC(=O)[C@H](NC(=O)[C@H](NC(=O)[C@H](NC(=O)[C@H](NC(=O)[C@H](CCCN)NC(=O)[C@H]1CCCN1C(=O)[C@@H](NC(=O)[C@H](NC(=O)[C@H](NC(=O)[C@@H](NC(=O)CCCC(C)C)C(C)C)[C@H](C)O)C(C)C)C(C)C)[C@@H](C)CC)[C@@H](C)O)[C@@H](C)CC)C(C)C)C(=O)N[C@H](C(=O)O)C(C)C`, the result with Escherichia coli and in the assay with Staphylococcus aureus was inactive.
Regarding `O=C1C2CC=CCC2C(=O)N1SC(Cl)(Cl)Cl` (stereo not given) [CAPTAN], the inhibition at 0.3 µM in the assay with Fusarium oxysporum [1] is 0%; in the assay with Fusarium oxysporum [3], 0.2%; in the assay with Fusarium proliferatum [7] it was 6%; with Fusarium solani [9] it was 0%; in the assay with Fusarium solani [15], 0%; in the assay on Fusarium proliferatum [17] it was 3%. Also, the inhibition at 3 µM in the assay with Fusarium proliferatum [2] was 12%; in the assay with Fusarium proliferatum [4] it was 0%; in the assay with Fusarium solani [11], 5.1%; in the assay on Fusarium solani [18] it was 0%; with Fusarium oxysporum [19], 0%; in the assay with Fusarium oxysporum [21], 7.6%. Further, the outcome in the assay with Fusarium oxysporum [22], in the assay with Fusarium solani [23] and in the assay with Fusarium proliferatum [24] was Active. Moreover, the inhibition at 30 µM was 90.7% in the assay on Fusarium solani [5]; 100% in the assay on Fusarium proliferatum [8]; 99.5% in the assay with Fusarium oxysporum [10]; 98.1% in the assay with Fusarium oxysporum [12]; 47.9% in the assay on Fusarium solani [13]; 100% with Fusarium proliferatum [14].
On to `CO/C=C(/C(=O)OC)c1ccccc1Oc1cc(Oc2ccccc2C#N)ncn1` [AZOXYSTROBIN], for which the inhibition at 0.3 µM with Fusarium oxysporum [1] was determined as 15.3%; with Fusarium oxysporum [3], 22.7%; in the assay with Fusarium proliferatum [7], 0%; in the assay on Fusarium solani [9], 11.7%; in the assay on Fusarium solani [15], 16.6%; in the assay with Fusarium proliferatum [17], 0%. For the same molecule, the inhibition at 3 µM is 21.7% with Fusarium proliferatum [2]; 14.8% in the assay on Fusarium proliferatum [4]; 25.3% in the assay on Fusarium solani [11]; 15% in the assay with Fusarium solani [18]; 7.1% with Fusarium oxysporum [19]; 32.3% in the assay with Fusarium oxysporum [21]. Moreover, the outcome in the assay on Fusarium oxysporum [22], in the assay on Fusarium solani [23] and in the assay on Fusarium proliferatum [24] was Active. The inhibition at 30 µM in the assay with Fusarium solani [5] amounted to 62.7%; with Fusarium proliferatum [8] it was 53%; in the assay on Fusarium oxysporum [10], 77.2%; in the assay on Fusarium oxysporum [12], 32.9%; in the assay on Fusarium solani [13] it was 51.7%; with Fusarium proliferatum [14], 40.7%.
Regarding `C/C=C1\NC(=O)[C@H](Cc2ccccc2)NC(=O)[C@@H](C(C)C)NC(=O)[C@@H]([C@@H](C)CC)NC(=O)[C@H](NC(=O)[C@H](NC(=O)[C@H](CCCNC(=O)c2cc3ccc(N(CC)CC)cc3oc2=O)NC(=O)[C@H]2CCCN2C(=O)[C@@H](NC(=O)[C@H](NC(=O)[C@H](NC(=O)[C@@H](NC(=O)CCCC(C)C)C(C)C)[C@H](C)O)C(C)C)C(C)C)[C@@H](C)CC)[C@@H](C)OC(=O)[C@H](C(C)C)NC1=O`, the outcome in the assay on Fusarium proliferatum [6], in the assay on Fusarium proliferatum [25], with Fusarium solani [16] and with Fusarium oxysporum [20] was inactive.
As to `CC(C)CCC[C@H]1CC(=O)N[C@H](Cc2c[nH]c3ccccc23)C(=O)N2CCC[C@H]2C(=O)N[C@@H](CCCNC(=N)N)C(=O)O1` [KAHALALIDE D], the negative logarithm of the IC50 (pIC50) (in assay [26]; in the assay on Candida albicans; in the assay with Cryptococcus neoformans; with Aspergillus fumigatus) was less than 4.47 throughout. Moreover, the inhibition at 16 µg/mL in assay [27] worked out at 49%. Besides, the result with Escherichia coli and in the assay with Staphylococcus aureus was inactive.

Values taken from ChEMBL document CHEMBL1148762, “Lysosome and HER3 (ErbB3) selective anticancer agent kahalalide F: semisynthetic modifications and antifungal lead-exploration studies” (J Med Chem, 2007).
